Legend:
[1] = system: OVCAR-3; assay: Cytotoxicity against human OVCAR3 cells assessed as cell growth at 10 uM after 48 hrs relative to control; assay type: functional; details: OVCAR-3, 48 h, read-out: Activity
In short: (§1)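 Run at the National Cancer Institute as a single-dose screen across its 60-cell-line cancer panel. Compound was tested at 10 micromolar, and growth was expressed as a percentage of negative-control cultures.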

[2] = system: SN12C; assay: Cytotoxicity against human SN12C cells assessed as cell growth at 10 uM after 48 hrs relative to control; assay type: functional; details: read-out: Activity
In short: (§2)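 Submitted to the National Cancer Institute for a single-dose screen at 10 micromolar against 60 cancer cell lines. Growth is expressed relative to negative-control cultures.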

[3] = system: SK-MEL-5; assay: Cytotoxicity against human SK-MEL-5 cells assessed as cell growth at 10 uM after 48 hrs relative to control; assay type: functional; details: SK-MEL-5, 48 h, read-out: Activity; in short: as §1
[4] = system: UACC-257; assay: Cytotoxicity against human UACC257 cells assessed as cell growth at 10 uM after 48 hrs relative to control; assay type: functional; details: UACC-257, 48 h, read-out: Activity; in short: as §2
[5] = system: LOX IMVI; assay: Cytotoxicity against human LOXIMVI cells assessed as cell growth at 10 uM after 48 hrs relative to control; assay type: functional; details: read-out: Activity; in short: as §1
[6] = system: OVCAR-8; assay: Cytotoxicity against human OVCAR8 cells assessed as cell growth at 10 uM after 48 hrs relative to control; assay type: functional; details: OVCAR-8, 48 h, read-out: Activity; in short: as §1
[7] = system: SW-620; assay: Cytotoxicity against human SW620 cells assessed as cell growth at 10 uM after 48 hrs relative to control; assay type: functional; details: SW-620, 48 h, read-out: Activity; in short: as §2
[8] = system: NCI/ADR-RES; assay: Cytotoxicity against human NCI/ADR-RES cells assessed as cell growth at 10 uM after 48 hrs relative to control; assay type: functional; details: read-out: Activity; in short: as §1
[9] = system: M14; assay: Cytotoxicity against human M14 cells assessed as cell growth at 10 uM after 48 hrs relative to control; assay type: functional; details: M14, 48 h, read-out: Activity; in short: as §1
[10] = system: HCT-15; assay: Cytotoxicity against human HCT15 cells assessed as cell growth at 10 uM after 48 hrs relative to control; assay type: functional; details: HCT-15, 48 h, read-out: Activity; in short: as §1
[11] = system: COLO 205; assay: Cytotoxicity against human COLO205 cells assessed as cell growth at 10 uM after 48 hrs relative to control; assay type: functional; details: COLO 205, 48 h, read-out: Activity; in short: as §1
[12] = system: IGROV-1; assay: Cytotoxicity against human IGROV1 cells assessed as cell growth at 10 uM after 48 hrs relative to control; assay type: functional; details: IGROV-1, 48 h, read-out: Activity; in short: as §1
[13] = system: MDA-MB-231; assay: Cytotoxicity against human MDA-MB-231 cells assessed as cell growth at 10 uM after 48 hrs relative to control; assay type: functional; details: MDA-MB-231, 48 h, read-out: Activity; in short: as §1
[14] = system: 786-0; assay: Cytotoxicity against human 786-0 cells assessed as cell growth at 10 uM after 48 hrs relative to control; assay type: functional; details: 786-0, 48 h, read-out: Activity; in short: as §1
[15] = system: CCRF-CEM; assay: Cytotoxicity against human CCRF-CEM cells assessed as cell growth at 10 uM after 48 hrs relative to control; assay type: functional; details: read-out: Activity; in short: as §1
[16] = system: MDA-MB-435; assay: Cytotoxicity against human MDA-MB-435 cells assessed as cell growth at 10 uM after 48 hrs relative to control; assay type: functional; details: MDA-MB-435, 48 h, read-out: Activity; in short: as §1
[17] = molecular target: T1, Proteasome Macropain subunit MB1 (Homo sapiens, UniProt P28074); assay: Inhibition of human 20S proteasome beta5 subunit using Suc-LLVY-AMC as substrate by fluorescence assay
T1 sequence (P28074 whole entry): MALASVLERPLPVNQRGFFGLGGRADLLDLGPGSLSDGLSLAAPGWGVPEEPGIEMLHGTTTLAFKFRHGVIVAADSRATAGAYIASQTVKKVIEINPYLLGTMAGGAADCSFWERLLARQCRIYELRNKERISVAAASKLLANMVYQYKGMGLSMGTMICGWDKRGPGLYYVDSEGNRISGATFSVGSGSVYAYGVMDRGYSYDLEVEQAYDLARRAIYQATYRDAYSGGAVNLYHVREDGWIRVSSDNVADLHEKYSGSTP

[18] = Cytotoxicity against human Hs578T cells assessed as cell growth at 10 uM after 48 hrs relative to control; assay type: functional; details: Hs-578T, read-out: Activity; in short: as §1
[19] = system: NCI-H226; assay: Cytotoxicity against human NCI-H226 cells assessed as cell growth at 10 uM after 48 hrs relative to control; assay type: functional; details: NCI-H226, 48 h, read-out: Activity; in short: as §1
[20] = system: SNB-75; assay: Cytotoxicity against human SNB75 cells assessed as cell growth at 10 uM after 48 hrs relative to control; assay type: functional; details: SNB-75, 48 h, read-out: Activity; in short: as §2
[21] = system: A498; assay: Cytotoxicity against human A498 cells assessed as cell growth at 10 uM after 48 hrs relative to control; assay type: functional; details: A498, 48 h, read-out: Activity; in short: as §1
[22] = system: SF-295; assay: Cytotoxicity against human SF295 cells assessed as cell growth at 10 uM after 48 hrs relative to control; assay type: functional; details: SF-295, 48 h, read-out: Activity; in short: as §1
[23] = system: NCI-H23; assay: Cytotoxicity against human NCI-H23 cells assessed as cell growth at 10 uM after 48 hrs relative to control; assay type: functional; details: NCI-H23, 48 h, read-out: Activity; in short: as §1
[24] = system: MCF7; assay: Cytotoxicity against human MCF7 cells assessed as cell growth at 10 uM after 48 hrs relative to control; assay type: functional; details: MCF7, 48 h, read-out: Activity; in short: as §1
[25] = system: U-251; assay: Cytotoxicity against human U251 cells assessed as cell growth at 10 uM after 48 hrs relative to control; assay type: functional; details: U-251, 48 h, read-out: Activity; in short: as §2
[26] = system: HCC 2998; assay: Cytotoxicity against human HCC2998 cells assessed as cell growth at 10 uM after 48 hrs relative to control; assay type: functional; details: HCC 2998, 48 h, read-out: Activity; in short: as §1
[27] = system: OVCAR-5; assay: Cytotoxicity against human OVCAR5 cells assessed as cell growth at 10 uM after 48 hrs relative to control; assay type: functional; details: OVCAR-5, 48 h, read-out: Activity; in short: as §1
[28] = system: HL-60(TB); assay: Cytotoxicity against human HL-60(TB) cells assessed as cell growth at 10 uM after 48 hrs relative to control; assay type: functional; details: HL-60, 48 h, read-out: Activity
In short: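 Run at the NCI as a single-dose screen: each compound at 10 micromolar across the 60-cancer-cell-line panel. Growth of each cell line in compound-containing media was expressed relative to negative-control cultures.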

[29] = system: CAKI-1; assay: Cytotoxicity against human Caki1 cells assessed as cell growth at 10 uM after 48 hrs relative to control; assay type: functional; details: CAKI-1, 48 h, read-out: Activity; in short: as §1
[30] = system: HL-60; assay: Cytotoxicity against human HL60 cells after 48 hrs; assay type: functional; details: HL-60, 48 h
[31] = system: KM12; assay: Cytotoxicity against human KM12 cells assessed as cell growth at 10 uM after 48 hrs relative to control; assay type: functional; details: KM12, 48 h, read-out: Activity; in short: as §1
[32] = system: HCT-116; assay: Cytotoxicity against human HCT116 cells assessed as cell growth at 10 uM after 48 hrs relative to control; assay type: functional; details: HCT-116, 48 h, read-out: Activity; in short: as §1
[33] = system: SK-MEL-2; assay: Cytotoxicity against human SK-MEL-2 cells assessed as cell growth at 10 uM after 48 hrs relative to control; assay type: functional; details: SK-MEL-2, 48 h, read-out: Activity; in short: as §1

SMILES | growth at 10 µM [1] [%] | growth at 10 µM [2] [%] | growth at 10 µM [3] [%] | growth at 10 µM [4] [%] | growth at 10 µM [5] [%] | growth at 10 µM [6] [%] | growth at 10 µM [7] [%] | growth at 10 µM [8] [%] | growth at 10 µM [9] [%] | growth at 10 µM [10] [%] | growth at 10 µM [11] [%] | growth at 10 µM [12] [%] | growth at 10 µM [13] [%] | growth at 10 µM [14] [%] | growth at 10 µM [15] [%] | growth at 10 µM [16] [%] | Ki [17] [nM] | growth at 10 µM [18] [%] | growth at 10 µM [19] [%] | growth at 10 µM [20] [%] | other results
COC(=O)[C@@H](NC(=O)N[C@H](C(=O)N[C@H]1CCCCNC(=O)/C=C/[C@H](C(C)C)NC1=O)C(C)C)C(C)C | -39.6 | 15.8 | -4.25 | 33.4 | -24.1 | 86.4 | 30.3 | 100 | 64.5 | 98.2 | 51.7 | 33.4 | 24.4 | 83.3 | 15.1 | -55.5 | 2120 | 4.52 | -24 | -34.6 | growth at 10 µM [21]: 43.2%; growth at 10 µM [22]: 58.9%; growth at 10 µM [23]: 34.2%; growth at 10 µM [24]: 42.8%; growth at 10 µM [25]: 8.29%; growth at 10 µM [26]: -0.39%; growth at 10 µM [27]: 58.4%; growth at 10 µM [28]: 27.2%; growth at 10 µM [29]: 103%; GI50 [30]: 5410 nM; growth at 10 µM [31]: 1.78%; growth at 10 µM [32]: 21.2%; growth at 10 µM [33]: 1.6%
COC(=O)[C@@H](NC(=O)N[C@H](C(=O)N[C@H]1CCCCNC(=O)/C=C/[C@H](Cc2c[nH]c3ccccc23)NC1=O)C(C)C)C(C)C | -42.9 | 2.96 | 60.6 | 65.4 | 25.1 | 97.1 | 58.3 | 98.4 | 86.7 | 109 | 58.9 | 24.7 | 39 | 83.9 | 15.8 | -81.5 | 1710 | 9.21 | 15.1 | -34 | growth at 10 µM [21]: 37.9%; growth at 10 µM [22]: 85.4%; growth at 10 µM [23]: 38.2%; growth at 10 µM [24]: 48.5%; growth at 10 µM [25]: 27.4%; growth at 10 µM [26]: 44.2%; growth at 10 µM [27]: 61.1%; growth at 10 µM [28]: 17.6%; growth at 10 µM [29]: 98.8%; growth at 10 µM [31]: 74.5%; growth at 10 µM [32]: 37.4%; growth at 10 µM [33]: 17.4%
COC(=O)[C@@H](NC(=O)N[C@@H](Cc1ccccc1)C(=O)N[C@H]1CCCCNC(=O)/C=C/[C@H](Cc2c[nH]c3ccccc23)NC1=O)C(C)C | 15.7 | 80.1 | 63.9 | 87.1 | 64.7 | 98.9 | 87.7 | 99.1 | 101 | 110 | 94 | 61.4 | 79.1 | 99.7 | 58.2 | 1.21 | 385 | 58.2 | 65.7 | 33 | growth at 10 µM [21]: 78.2%; growth at 10 µM [22]: 99.7%; growth at 10 µM [23]: 78.1%; growth at 10 µM [24]: 40.3%; growth at 10 µM [25]: 63.9%; growth at 10 µM [26]: 91.8%; growth at 10 µM [27]: 113%; growth at 10 µM [28]: 55.3%; growth at 10 µM [29]: 106%; GI50 [30]: 1290 nM; growth at 10 µM [31]: 94.6%; growth at 10 µM [32]: 76.4%; growth at 10 µM [33]: 22.3%

Reference: ChEMBL document CHEMBL3612027, “Substrate-guided optimization of the syringolins yields potent proteasome inhibitors with activity against leukemia cell lines” (Bioorg Med Chem, 2015)
